Assay results from different studies.
pEC50, pIC50: −log10 of the molar value.
Cell line: NCI-H460
Effect on: cell growth or viability

| SMILES | method | concentration | time | endpoint | value |
| --- | --- | --- | --- | --- | --- |
| N#Cc1ccc(-c2cc(CNc3cccc4cccnc34)on2)cc1 | MTS |  | 72 h | pIC50 | < 4.00 |
| COc1ccc(NC(=O)NCc2cn(Cc3ccc(Cl)cc3)nn2)cc1 | CCK-8 | 50 µM | 72 h | viability | 91.8% |
| O=c1cc(OCc2cc(-c3ccccc3)no2)c2ccccc2o1 | MTS |  | 72 h | pIC50 | < 4.00 |
| COc1ccc(NC(=O)Nc2ccc(-c3cn(Cc4ccc(Cl)cc4)nn3)cc2)cc1 | CCK-8 | 50 µM | 72 h | viability | 86.8% |
| CCCCCCCCCCCCCCCCCCOc1cccc(CC(=O)OCC[N+]2(C)CCOCC2)c1 | SRB | 10 µM |  | inhibition | 1% |
| O=C(CSc1nc2ccccc2s1)N/N=C/c1ccc(OCC(=O)Nc2cccc(Br)c2)cc1 | MTS |  | 72 h | pIC50 | 4.49 |
| FC(F)(F)c1cc(OCc2cc(-c3ccccc3)no2)c2ccccc2n1 | MTS |  | 72 h | pIC50 | < 4.00 |
| Cc1nc(NC(=O)N2CCC[C@H]2C(N)=O)sc1-c1ccnc(C(C)(C)C(F)(F)F)c1 | ATP luminescence |  | 5 days | pEC50 | 4.46 |
| COc1ccc(NC(=O)Nc2ccc(-c3cn(Cc4cccc(Cl)c4)nn3)cc2)cc1 | CCK-8 | 50 µM | 72 h | viability | 87.4% |
| FC(F)(F)c1cc(OCc2cc(-c3ccccn3)no2)c2ccccc2n1 | MTS |  | 72 h | pIC50 | < 4.00 |
| CCCCCCCCCCCCCCCCCCOc1ccccc1CC(=O)OCC[N+](C)(C)C | SRB | 10 µM |  | inhibition | 86.5% |
| COc1ccc(NC(=O)Nc2cccc(-c3cn(Cc4ccc(Br)cc4)nn3)c2)cc1 | CCK-8 | 50 µM | 72 h | viability | 106% |
| O=C(CSc1nc2ccccc2s1)N/N=C/c1ccc(OCC(=O)Nc2ccc([N+](=O)[O-])cc2)cc1 | MTS |  | 72 h | pIC50 | < 4.00 |
| CCCCCCCCCCCCCCCCCCOc1ccccc1CC(=O)OCC[N+](CC)(CC)CC | SRB | 10 µM |  | inhibition | 65.4% |
| FC(F)(F)c1cc(OCc2cc(-c3ccc(Cl)cc3Cl)no2)c2ccccc2n1 | MTS |  | 72 h | pIC50 | < 4.00 |
| CCCCCCCCCCCCCCCCCCOc1cccc(CC(=O)OCC[N+]2(C)CCCC2)c1 | SRB | 10 µM |  | inhibition | 4.17% |
| COc1ccc(NC(=O)Nc2cccc(-c3cn(Cc4cccc(Cl)c4)nn3)c2)cc1 | CCK-8 | 50 µM | 72 h | viability | 105% |
| O=C(CSc1nc2ccccc2s1)N/N=C/c1ccc(OCC(=O)Nc2cccc(Cl)c2)cc1 | MTS |  | 72 h | pIC50 | 4.53 |
| CCCCCCCCCCCCCCCCCCOc1ccccc1CC(=O)OCC[N+]1(C)CCCCC1 | SRB | 10 µM |  | inhibition | 37.8% |
| Clc1ccc(-c2cc(CNc3cccc4cccnc34)on2)c(Cl)c1 | MTS |  | 72 h | pIC50 | < 4.00 |
| Cc1ccccc1Cn1cc(-c2cccc(NC(=O)Nc3ccc(F)cc3)c2)nn1 | CCK-8 | 50 µM | 72 h | viability | 72.6% |
| CCCCCCCCCCCCCCCCCCOc1cccc(CC(=O)OCCC[N+](C)(C)C)c1 | SRB | 10 µM |  | inhibition | 4.47% |
| COc1ccc(NC(=O)Nc2ccc(-c3cn(Cc4ccc(Br)cc4)nn3)cc2)cc1 | CCK-8 | 50 µM | 72 h | viability | 86.6% |
| O=c1cc(OCc2cc(-c3ccccn3)no2)c2ccccc2o1 | MTS |  | 72 h | pIC50 | < 4.00 |
| CCCCCCCCCCCCCCCCCCOc1ccc(CC(=O)OCC[N+](CC)(CC)CC)cc1 | SRB | 10 µM |  | inhibition | 15.8% |
| FC(F)(F)c1ccc(-c2cc(CNc3cccc4cccnc34)on2)cc1 | MTS |  | 72 h | pIC50 | < 4.00 |
| CCCCCCCCCCCCCCCCCCOCC(COP(=O)([O-])OCC[N+](C)(C)C)OC (stereo not drawn) | SRB | 10 µM |  | inhibition | 53.6% |
